SR-BI HDL uptake – inhibitors of mouse SR-BI mediated HDL lipid uptake; Q61009; ldlA[mSR-BI] CHO cells, DiI-HDL uptake fluorescence, 3 h; inhibition, % at 12.5 µM; 0.96% of 320,000 active; AID 488896;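 active = mean replicate inhibition of at least 70% and a set share of replicates each scoring 70 or more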
Target sequence (Q61009 whole entry, looked up): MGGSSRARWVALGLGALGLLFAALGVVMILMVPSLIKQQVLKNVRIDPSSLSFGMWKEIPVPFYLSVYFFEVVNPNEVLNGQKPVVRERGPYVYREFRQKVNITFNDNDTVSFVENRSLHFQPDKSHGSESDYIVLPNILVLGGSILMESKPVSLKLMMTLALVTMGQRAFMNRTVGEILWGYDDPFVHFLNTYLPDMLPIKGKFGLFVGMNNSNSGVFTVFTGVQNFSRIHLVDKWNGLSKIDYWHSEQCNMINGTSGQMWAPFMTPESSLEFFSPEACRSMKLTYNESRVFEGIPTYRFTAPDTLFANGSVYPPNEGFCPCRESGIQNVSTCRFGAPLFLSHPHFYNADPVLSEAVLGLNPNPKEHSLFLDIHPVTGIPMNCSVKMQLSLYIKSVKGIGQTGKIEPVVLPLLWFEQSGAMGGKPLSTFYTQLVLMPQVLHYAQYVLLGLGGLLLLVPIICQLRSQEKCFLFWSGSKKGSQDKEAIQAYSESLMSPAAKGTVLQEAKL
GAA850 FXN act – activators of GAA850 frataxin (FXN) promoter; HEK293 lucGAA850 FXN promoter luciferase reporter, 24 h; percent of 10 µM SAHA response; activation, % at 6 µM; 0.56% of 360,000 active; AID 540364;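 active = activation above the average of all compounds screened plus 3 SD, cutoff fixed separately per campaign, cut at about 7.5% in these data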
JMJD2C inh – blocks human GASC-1 demethylase activity | Q9H3R0 | GST-JMJD2C(1-420) H3K9me3 demethylation, DELFIA europium | inhibition, % at 2.35 µM | 0.069% of 330,000 active | AID 2099;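 active = more than half of a compound's replicate wells show inhibition beyond 50%, single wells judged on their own value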;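 also: signal counts dimethyl H3K9 product captured on neutravidin plate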
AHR activator – activates the human aryl hydrocarbon receptor; AHR-responsive luciferase reporter cells, luminescence; 2.5% of 320,000 active; AID 2796; P35869; activation, % at 5 µM; in the data active = activation above about 47%
SR-BI DiI-HDL act – activators of SR-BI mediated HDL lipid uptake. CHO ldlA[mSR-BI] cells, DiI-HDL uptake fluorescence, 3 h; 100 = double the neutral-control signal. activation, % at 12.5 µM. 0.096% of 320,000 active. AID 504775;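 active = mean replicate activation of at least 60% and every replicate at or above 60%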
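material = CHO ldlA[mSR-BI] cells | medium = Ham's F12 with 0.5% BSA, HEPES 25 mM, pH 7.4 | reagent = fluorescent DiI-HDL, 10 µg/mL final | compound dosing = single-point compound dose | incubation = 3 h, 37 °C | measured by = bottom-read fluorescence, 550/595 nm | measure = HDL uptake via cellular fluorescence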
A number is an active result; 0 = inactive; ? = inconclusive; - = no result given. This is a sample that favours compounds with a hit; in the whole collection about 3.7% have one here.

SMILES	SR-BI HDL uptake	GAA850 FXN act	JMJD2C inh	AHR activator	SR-BI DiI-HDL act
CC(C)c1nc2oc3ccccc3c(=O)c2c(=O)n1-c1ccccc1	0	0	0	103	0
CC(C)(C)NC(=O)CSCc1ccc(Br)cc1	0	0	0	0	0
CN1CCN(c2ncnc3c2c(-c2ccccc2)cn3-c2ccc(F)cc2)CC1	0	0	0	0	0
O=S(=O)(c1ccccc1)N1N=C(c2ccc(Cl)cc2)CC1c1ccco1 (configuration not stated)	0	0	-	-	0
CCOC(=O)c1c(/N=C/N(C)C)sc(/C=N/Nc2ccccc2)c1-c1ccc(Cl)cc1	0	0	0	92.1	0
C[C@@H]1CN([C@H](C)CO)S(=O)(=O)c2ccc(Br)cc2O[C@@H]1CN(C)Cc1ccc(C(=O)O)cc1	-	0	-	-	-
Cc1cccc(OCCn2cc(/C=N/NC(=O)c3ccncc3)c3ccccc32)c1	0	0	0	0	0
Cc1nc2ccc(C(=O)N/N=C/c3cc([N+](=O)[O-])ccc3O)cc2[nH]1	106.2	0	57.6	0	0
CN(C)c1nc2ccccc2c(N)c1-c1ccccc1	0	0	0	55	0
C#CCN1c2ccccc2Sc2cccnc21	-	0	0	0	-
COc1ccc2c(=O)c3c(=O)n(-c4ccccc4)c(-c4ccc(C)cc4)nc3oc2c1	92	0	0	0	0
COc1ccc(-c2cc3nc(C)cc(N4CC(C)CC(C)C4)n3n2)cc1 (configuration not stated)	0	0	0	49.5	0
Cn1cc(/C=C2\SC(=O)NC2=S)c2ccccc21	0	0	0	47.2	0
Cc1ccc(-c2cc(C(=O)N/N=C\c3cnn(C)c3C)c3ccccc3n2)cc1C	96	0	0	0	0
c1coc(-c2nnc(SCc3nc4ccccc4[nH]3)o2)c1	0	0	0	49.2	0
COc1cccc(C(=O)NNC(=O)c2sccc2-n2cccc2)c1	0	0	0	69	0
c1ccc2c(-c3cn4ccccc4n3)c[nH]c2c1	-	-	0	54	-
CC(=O)Nc1cccc(-c2cn3ccccc3n2)c1	0	0	0	61	0
O=C(CSc1n[nH]c(-c2cccs2)n1)NCc1ccc2c(c1)OCO2	0	0	0	58	0
COc1ccc(/C=C/C(=O)OCC(=O)c2ccc[nH]2)cc1	0	0	0	0	0
Cc1ccc(Nc2nc(N)nc(CSc3nccn3C)n2)c(C)c1	0	0	0	48.1	0
S=c1[nH]nc(-c2ccc(Cl)cc2)n1/N=C/c1cccs1	0	0	0	75.2	0
Cc1ccc(C#N)c(SCc2cccc(Br)c2)n1	0	0	0	0	0
Cc1cc(C(C)(C)C)cc(C)c1COC(=O)c1cccnc1	-	0	0	0	-
Cc1ccc(NC(=O)C(=O)NCCCN2CCCC2=O)c(C)c1	0	0	0	0	0
SMILES	SR-BI HDL uptake	GAA850 FXN act	JMJD2C inh	AHR activator	SR-BI DiI-HDL act
Oc1ccc(Nc2nc3ccccc3nc2Nc2ccc(O)cc2)cc1	90	0	0	0	0
CCN(CC)S(=O)(=O)c1ccc(-c2ccc(S(=O)(=O)N(CC)CC)cc2)cc1	0	0	0	0	0
COc1ccccc1N(C)S(=O)(=O)c1ccc(Cl)c(C(=O)N2CCC2)c1	0	0	0	0	0
COc1ccc(CCNC(=O)c2ccc(CNS(=O)(=O)c3cccc(Cl)c3)cc2)cc1OC	81	0	0	0	0
COc1cc(C(=O)N2CCCc3ccccc32)cc(OC)c1OC	0	0	0	0	0
CN=c1sc(C(=O)Nc2cccc(Cl)c2)cc(=O)n1C	-	0	0	0	-
COc1ccc(Nc2nc(N)nc(CSCCO)n2)cc1	0	0	0	0	0
O=C1CCCN1c1ccc(N2CCCC2=O)cc1	0	0	0	0	0
Cc1ccc(NC(=O)c2cc(=O)c3ccccc3o2)cc1	0	0	0	55	0
COc1cc(OC)cc(C(=O)NC(C)CNc2ccc(Cl)cc2[N+](=O)[O-])c1 (configuration not stated)	79.1	0	0	0	0
Cc1cc(N)ccc1N1CCCC1	0	0	0	0	0
Cc1ccc(S(=O)(=O)/N=C(/Nc2nc(C)cs2)c2ccccc2)cc1	0	0	0	0	0
O=C(COc1ccccc1[N+](=O)[O-])OCC(=O)c1ccc(Br)s1	0	0	0	0	0
COc1ccc(C(=O)C[n+]2cccc3cc(OC)ccc32)cc1	0	0	0	0	0
O=c1ccn(-c2cccc(C(F)(F)F)c2)nc1-c1ccn(-c2cccc(Cl)c2)n1	0	10.8	0	0	0
Cc1cc(C)c(S(=O)(=O)N2CCCC(C(=O)NC3CC3)C2)c(C)c1 (configuration not stated)	0	0	0	0	0
COc1cccc(NC(=O)c2ccccc2NC(=O)c2ccncc2)c1	0	0	0	55	0
O=C(CN1C(=O)CCC1=O)Nc1nc(-c2ccc(Cl)s2)cs1	0	0	0	78	0
CCOC(=O)c1ccc(CN2CCCC(C)(C(=O)NCCOC)C2)cc1 (configuration not stated)	-	0	-	-	-
CN(C)C(=O)CCc1ccc2c3c([nH]c2c1)[C@]1(CCC2CCCC2)[C@@H](C(=O)N2CCOCC2)C[C@H](CC(=O)NC(C)(C)C)C(=O)N1CC3	0	0	-	-	0
CCc1nnc(NC(=O)c2oc3cc(C)c(C)cc3c2C)s1	0	0	0	0	0
Cn1c2c(c(=O)n(C)c1=O)C(c1ccc(Cl)cc1)C(C#N)=C(N)O2 (configuration not stated)	0	0	0	0	0
CCn1c(=N)n(CC(=O)c2cccc([N+](=O)[O-])c2)c2ccccc21	0	0	0	0	0
CSCCNC(=O)C1(C)CCN1C(=O)c1sccc1C (configuration not stated)	-	0	-	-	-
Cc1cccc(N/C=C/C(=O)c2cccs2)c1C	0	0	0	58.9	0
SMILES	SR-BI HDL uptake	GAA850 FXN act	JMJD2C inh	AHR activator	SR-BI DiI-HDL act
O=C(Cc1ccccc1)Nc1nc(-c2cccs2)cs1	0	0	0	0	0
CC1(C)CC(CC(=O)NC(=S)Nc2ccc([N+](=O)[O-])cc2)C(=O)O1 (configuration not stated)	89.5	0	?	0	0
CC(=O)c1c(C(C)=O)c(C)n(-c2nc(-c3ccc(Br)cc3)c(C)s2)c1C	?	0	0	56	0
O=C(COc1ccc(Cl)cc1)NCc1ccc(F)cc1	0	0	0	0	0
Nc1nc(Cl)nc2ccc(Br)cc12	0	0	0	59	0
CNc1ccccc(-c2ccc3cc4c(cc3n2)OCO4)c1=O	0	0	0	70.5	0
COc1ccc(-c2cc(-c3c(O)c(OC)c4occc4c3OC)[nH]n2)cc1	0	0	0	68.8	0
CC(=O)Nc1ccc(C23CC4CC(CC(C4)C2)C3)cc1	0	0	0	0	0
O=C(c1ccc(-c2cc(Cl)ccc2Cl)o1)N1CCOCC1	0	0	0	0	0

Screening results: PubChem, several laboratories
